Experiment: Toxicity liver stage against HepG2, at 10uM
Assay type: cell-based
Set-up: test concentration 10 uM, cell line HepG2-A16-CD81EGFP
Conditions: human, HepG2-A16-CD81EGFP cells; read-out: INHIBITION
How it was run: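 Uninfected HepG2-A16-CD81EGFP cells, 3 × 10^3 per well, 1536-well, plated on prespotted compound at 10 μM final, parasite-free screening media added to match infected plates; puromycin 10 μM positive, DMSO 0.5% negative; run in parallel with 48 h PbLuc assay at 37 °C, 5% CO2; viability by CellTiter-Glo luminescence, normalized to controls.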

COC(=O)[C@H]1CN(C(=O)NC(C)C)CCN1C(=O)c1cccs1
cytotoxicity at 10 µM: -0.832%

CCOC(=O)CNC(=O)NCc1cccn1Cc1ccccc1C
cytotoxicity at 10 µM: 4.9%

CN(CC(=O)N1CCC(Oc2ccc(C(F)(F)F)cn2)CC1)S(C)(=O)=O
cytotoxicity at 10 µM: 1.97%

COc1ccc(S(=O)(=O)NCCC(O)c2cc(C)oc2C)c(C)c1 (stereo unspecified)
cytotoxicity at 10 µM: -0.165%

O=C1CC2(CCN(S(=O)(=O)c3cccs3)C2)CN1c1cccc(F)c1 (stereo unspecified)
cytotoxicity at 10 µM: -1.51%

CN(C)c1ncc(-c2cc(C(=O)NC(C)(C)CO)n(CC3CC3)c2)cn1
cytotoxicity at 10 µM: -13.4%

Cn1cccc1C(=O)NCc1cnc2n1CCN(c1ccccn1)C2
cytotoxicity at 10 µM: -2.74%

COC[C@@]12CCO[C@@H]1CCN(C(=O)Cc1cccc(F)c1)C2
cytotoxicity at 10 µM: -8.95%

COc1nn(C)c2c1CCCN(C(=O)c1cccs1)C2
cytotoxicity at 10 µM: 8.36%

O=C(c1cnccn1)N1CCN(CC2CC2)c2ncccc2C1
cytotoxicity at 10 µM: -3.99%

Cc1nc(N2CCCC2)nc2c1CCN(C(=O)C1CCC1)CC2
cytotoxicity at 10 µM: 3.39%

CC(O)CNC(=O)c1nc(Cc2c(Cl)cccc2Cl)no1 (stereo unspecified)
cytotoxicity at 10 µM: 3%

COc1cccc2c1ccn2CCC(=O)NCCCC(=O)O
cytotoxicity at 10 µM: 9.64%

Cn1nc(CNC(=O)NCc2ccc(Cl)cc2)c2c1CCOC2
cytotoxicity at 10 µM: 2.81%

CC(C)n1[nH]c(=O)c2c1NC(=O)CC2c1ccc2ncccc2c1 (stereo unspecified)
cytotoxicity at 10 µM: 9.76%

CC1CCN(C(=O)C(C)Oc2ccc3c(c2)OCO3)CC1 (stereo unspecified)
cytotoxicity at 10 µM: -1.9%

CCn1ccc(NC(=O)CCn2nc(C)c3ccccc32)n1
cytotoxicity at 10 µM: 4.51%

CC1=C(C(N)=O)C(c2cn(C)nc2C)N2C(=O)CSC2=N1 (stereo unspecified)
cytotoxicity at 10 µM: 4.43%

Cc1cccc(CNC(=O)CC2CCN(S(C)(=O)=O)CC2)n1
cytotoxicity at 10 µM: -1.57%

CC(=O)N1CCC(c2cnc(NC3CCOCC3)cn2)CC1
cytotoxicity at 10 µM: -3.73%

O=C1CN(C(=O)C2CN(c3ccc(F)cc3)CCO2)CCN1 (stereo unspecified)
cytotoxicity at 10 µM: 3.04%

CN(C)S(=O)(=O)N1CC(c2nc(N)ncc2-c2ccc(F)cc2)C1
cytotoxicity at 10 µM: -4.64%

Cn1ccnc1CN1CCC(CCCc2ccccn2)(C(N)=O)CC1
cytotoxicity at 10 µM: -1.31%

Cc1cncnc1C1CCN(CCO)CC1
cytotoxicity at 10 µM: -7.26%

Cc1nc(C2CN(C)CCO2)cc(N2CCC(C(N)=O)CC2)n1 (stereo unspecified)
cytotoxicity at 10 µM: -22.8%

CNc1nccnc1C1CCN(C(C)C)CC1
cytotoxicity at 10 µM: -25.2%

CCC(C(=O)NCCc1ccn(-c2ccccc2)n1)N1CCCC1=O (stereo unspecified)
cytotoxicity at 10 µM: 6.18%

COC(=O)[C@H](C)NC(=O)c1nc(C2CC2)n(-c2ccccc2Cl)n1
cytotoxicity at 10 µM: -1.76%

CN(C)C(=O)CNC(=O)c1nc(C2CC2)n(-c2ccccc2Cl)n1
cytotoxicity at 10 µM: -2.03%

Cc1nnc(NCc2ccc(SC(F)F)cc2)o1
cytotoxicity at 10 µM: 6.48%

CN1CCCN(S(=O)(=O)c2cn(C)cn2)c2cc(F)ccc21
cytotoxicity at 10 µM: 6.06%

CCN(CCNS(=O)(=O)C1CCOCC1)C(=O)OC(C)(C)C
cytotoxicity at 10 µM: -1.8%

Cc1ncc(C(=O)NCCNc2ccncc2)s1
cytotoxicity at 10 µM: 1.72%

Cc1ncsc1C(=O)NCC1SCCc2ccccc21 (stereo unspecified)
cytotoxicity at 10 µM: -8.21%

CCN(CC)C(=O)CN(C)C(=O)c1cccn1CCc1ccccc1
cytotoxicity at 10 µM: 1.98%

NC(=O)N1CCCC(C(=O)NCCOc2ccc(F)cc2F)C1 (stereo unspecified)
cytotoxicity at 10 µM: 3.26%

CC(O)(CNc1ccc(Cl)c(C#N)n1)c1ccsc1 (stereo unspecified)
cytotoxicity at 10 µM: 3.39%

CNC(=O)c1cccnc1NCCOc1ccc(CC#N)cc1
cytotoxicity at 10 µM: -1.53%

Cc1csc(C(C)(C)NCc2ncc(-c3ccccc3)o2)n1
cytotoxicity at 10 µM: 7.95%

Cc1c(NC(C)C(C)C)cccc1C(=O)NCc1nnc(C)n1C (stereo unspecified)
cytotoxicity at 10 µM: 6.45%

COc1ccc(C(=O)NCC(=O)N(Cc2ccsc2)C2CC2)cc1OC
cytotoxicity at 10 µM: 0.995%

Cc1ccnc(NCc2cccc(OCCN3CCOCC3)c2)n1
cytotoxicity at 10 µM: 2.5%

Cn1c(=O)ccn(CC(=O)Nc2cnccc2O)c1=O
cytotoxicity at 10 µM: 2.13%

CCOc1ccc(NS(=O)(=O)c2cc(C)c(C(=O)O)s2)c(C)c1
cytotoxicity at 10 µM: -3.21%

O=C(Cc1cccc(F)c1)NCCNCC1CNc2ccnn2C1 (stereo unspecified)
cytotoxicity at 10 µM: 2.04%

Cn1cnc(S(=O)(=O)N2CCOCC2)c1Cl
cytotoxicity at 10 µM: 5.9%

COC(=O)CN1CCN(c2cccc(C)c2)CC1
cytotoxicity at 10 µM: 3.54%

O=C(c1ccc(-c2ccccc2)[nH]c1=O)N1CCCn2ncnc21
cytotoxicity at 10 µM: 1.46%

COc1ccc(C2CCCN2C(=O)NCCNc2ccccn2)cc1 (stereo unspecified)
cytotoxicity at 10 µM: 6.64%

Cc1cn(-c2ccccc2)nc1NS(=O)(=O)c1ccc(C(=O)O)cc1F
cytotoxicity at 10 µM: -2.59%

O=C(NCCCn1nc2ccccn2c1=O)NCC(C1CC1)C1CC1
cytotoxicity at 10 µM: 6.01%

CC(C)C1CN(S(=O)(=O)c2cccc(C#N)c2)CCS1 (stereo unspecified)
cytotoxicity at 10 µM: 1.06%

CN(C)S(=O)(=O)Nc1ccc(-n2nncc2C(F)(F)F)cc1
cytotoxicity at 10 µM: -2.64%

O=C(Nc1nnc(N2CCCCC2)[nH]1)c1cccs1
cytotoxicity at 10 µM: -10.7%

CC(C)c1ocnc1C(=O)N1CCCC(c2ccn[nH]2)C1 (stereo unspecified)
cytotoxicity at 10 µM: -3.92%

OC(CN(Cc1ccccc1)Cc1ccon1)c1ccco1 (stereo unspecified)
cytotoxicity at 10 µM: 4.42%

CCc1cc(NC(=O)c2cccc(OCC(F)(F)F)n2)[nH]n1
cytotoxicity at 10 µM: -1.42%

CC(=O)N1CCC(NC(=O)N2CCCC2c2ccsc2)CC1 (stereo unspecified)
cytotoxicity at 10 µM: 0.421%

CCCC(C)(C)NC(=O)c1cnc(C)s1
cytotoxicity at 10 µM: 4.51%

COc1ccccc1CC(C)(C)NC(=O)CNS(C)(=O)=O
cytotoxicity at 10 µM: 4.21%

CN(C)C(=O)CNC(CC(F)(F)F)c1ccc(F)cc1 (stereo unspecified)
cytotoxicity at 10 µM: -3.08%

Cc1ccsc1CNC(=O)c1ccc2c(c1)CCC(=O)N2
cytotoxicity at 10 µM: 4.91%

Cc1nn(C)c(Oc2ccccc2)c1CNC1CCCCNC1=O (stereo unspecified)
cytotoxicity at 10 µM: 2.56%

CC(C)Cc1nc(CNCc2cccc(N3CCCC3=O)c2)no1
cytotoxicity at 10 µM: 0.753%

CC(C)N(Cc1cccnc1)C(=O)CNc1ccc(C#N)cc1
cytotoxicity at 10 µM: 1.44%

CCn1c(CN2CCCC(Cn3cncn3)C2)nc2c(F)cccc21 (stereo unspecified)
cytotoxicity at 10 µM: 6.49%

Cn1cnc2cc(C(=O)NS(=O)(=O)CC3CCCC3)ccc21
cytotoxicity at 10 µM: -3.2%

Cc1csc(N2CCN(CCCN3CCCC3=O)CC2)n1
cytotoxicity at 10 µM: 3.92%

Cc1ncsc1C(=O)NCCCN1CCCCCC1=O
cytotoxicity at 10 µM: -3.51%

O=C(NC1CCN(c2ncccc2F)C1)c1cccc(-n2ccnn2)c1 (stereo unspecified)
cytotoxicity at 10 µM: 7.49%

CCc1nnc2n1CCN(Cc1csc(-c3cnn(C)c3)n1)C2
cytotoxicity at 10 µM: 18.4%

O=C(c1ccccn1)N1C[C@@H](OCc2cccnc2)[C@H]2OCCC[C@@H]21
cytotoxicity at 10 µM: -0.187%

CCn1nc(C)c(CCNC(=O)C2CCCN(C(C)=O)C2)c1C (stereo unspecified)
cytotoxicity at 10 µM: -20.8%

CCc1cnc(C)nc1NC1CC(=O)N(CC2CCCCC2)C1 (stereo unspecified)
cytotoxicity at 10 µM: -6.38%

Cc1nc2c(c(=O)n1C)CN(C(=O)C1CCCN(C(N)=O)C1)C2 (stereo unspecified)
cytotoxicity at 10 µM: -2.38%

COCc1nc(N(C)CCSc2ccccc2)c2cnn(C)c2n1
cytotoxicity at 10 µM: 1.98%

CCC(=O)c1ccc(OCC(=O)N2CCNCC2C(=O)NC2CC2)cc1 (stereo unspecified)
cytotoxicity at 10 µM: -3.28%

COCCN1CCC(c2nc3c([nH]2)CC(C)(C)CNC3=O)C1 (stereo unspecified)
cytotoxicity at 10 µM: -2.18%

CCN(Cc1cnn(CC)c1)C(=O)Cn1c(=O)c(C)nc2ccccc21
cytotoxicity at 10 µM: 0.791%

CC(C)(C)c1noc(-c2nc3c([nH]2)CCCNC3=O)n1
cytotoxicity at 10 µM: -3.83%

COc1ccc(C(=O)C2CCCN(Cc3ccccc3O)C2)c(OC)c1 (stereo unspecified)
cytotoxicity at 10 µM: 5.45%

CCNC(=O)[C@@H]1C[C@H](NC(=O)c2cc(CC)n[nH]2)CN1Cc1ccsc1
cytotoxicity at 10 µM: -5.92%

O=C(CN1CCNCC1)NCc1ccc2sccc2c1
cytotoxicity at 10 µM: 1.16%

Cc1cnc(NC(=O)c2cccc(CN(C)Cc3ccno3)c2)s1
cytotoxicity at 10 µM: 61.3%

O=C(CC[C@@H]1CCCN2CCCC[C@H]12)NCCc1nc(O)cc(O)n1
cytotoxicity at 10 µM: -0.392%

Cc1cc(CN(C)C(=O)CN2CC3(CCNCC3)OC2=O)no1
cytotoxicity at 10 µM: 3.19%

CC(C)n1cnnc1CN(C)Cc1cnc(-c2ccco2)nc1
cytotoxicity at 10 µM: 10.8%

Cc1cnc(NCCc2c[nH]cn2)nc1-c1ccnn1C
cytotoxicity at 10 µM: -2.53%

Cc1ncsc1CCC(=O)NCc1csc(N2CCCC2)n1
cytotoxicity at 10 µM: -2.56%

CC(C)Cc1cc(C(=O)NCC(O)c2ccc(F)cc2)n(C)n1 (stereo unspecified)
cytotoxicity at 10 µM: -2.96%

Cc1noc(CC2CCN(C(=O)C(c3ccccc3C)N(C)C)CC2)n1 (stereo unspecified)
cytotoxicity at 10 µM: 1.86%

COCc1ncc(CN2CCC(Oc3ccccc3OC)CC2)cn1
cytotoxicity at 10 µM: -1.77%

CC1CN(CC(=O)NCc2ccccn2)CCN1Cc1nccn1C (stereo unspecified)
cytotoxicity at 10 µM: -4.07%

CC(C)CCN(C)Cc1nc2c(cnn2C)c(=O)[nH]1
cytotoxicity at 10 µM: -11.2%

Cc1cc(C(=O)NCc2ccnc(OCC(F)(F)F)c2)on1
cytotoxicity at 10 µM: -9.63%

Cc1ccc(CSCCn2nc3ccccn3c2=O)cc1
cytotoxicity at 10 µM: 5.64%

N#Cc1ccnc(N2CCN(C(=O)NC3CCS(=O)(=O)C3)CC2)c1 (stereo unspecified)
cytotoxicity at 10 µM: -6.83%

CCCNC(=O)[C@@H]1CCCN1[C@@H](C(=O)NC)C1CC1
cytotoxicity at 10 µM: 1.32%

CN(C)S(=O)(=O)N1CCC[C@]2(C[C@@H](Oc3ccccn3)CO2)C1
cytotoxicity at 10 µM: -2.31%

CCN(CC)Cc1cc(=O)n2c(n1)CN(C(=O)c1ccnnc1)CCC2
cytotoxicity at 10 µM: 6.66%

c1cc(CN2CCC3(CCOCC3COCC3CC3)CC2)ccn1 (stereo unspecified)
cytotoxicity at 10 µM: -9.52%

Cc1nn(C)c(N(C)C)c1CNCCOc1ccc2c(c1)OCO2
cytotoxicity at 10 µM: -1.34%

O=C(NC[C@]12COC[C@H]1CN(Cc1nccs1)C2)N1CCCC1
cytotoxicity at 10 µM: -7.27%

CN(C)Cc1nnn2c1CN(Cc1cccnc1)CCC2
cytotoxicity at 10 µM: 5.69%

Cc1nc(CN2CC[C@H]3[C@@H]2CCC(=O)N3c2cnn(C)c2)cs1
cytotoxicity at 10 µM: 11.3%

O=C(O)c1c(-c2cccnc2)ncc2c1CCN(CC1CCOC1)C2 (stereo unspecified)
cytotoxicity at 10 µM: -2.55%

COc1cc(N2CC[C@@H]3O[C@H](C(=O)N(C)C)C[C@@H]32)ncn1
cytotoxicity at 10 µM: 1.14%

CCCS(=O)(=O)N1C[C@@H](Oc2ccccn2)[C@H]2OCCC[C@H]21
cytotoxicity at 10 µM: 0.516%

Cc1noc([C@@H]2C[C@@H]3CCN(c4nnc(C)s4)C[C@H]3O2)n1
cytotoxicity at 10 µM: 5.35%

CC(=O)N(C)C1CCC2(CC1)CNC(=O)c1cc(C)ccc1O2 (stereo unspecified)
cytotoxicity at 10 µM: -35.4%

O=c1[nH]c2cn(-c3ccc(Cl)cc3)c(=O)n2[nH]1
cytotoxicity at 10 µM: 2.43%

Reference: ChEMBL document CHEMBL4513216, “Probing the Open Global Health Chemical Diversity Library for Multistage-Active Starting Points for Next-Generation Antimalarials” (ACS Infect Dis, 2020)
